ChEMBL document CHEMBL2062518, “Total synthesis and biological evaluation of transvalencin Z” (J Nat Prod, 2012)

How the values were obtained:
[1] = test system: Mycobacterium tuberculosis; test: Antimicrobial activity against Mycobacterium tuberculosis H37Rv after 24 to 48 hrs; type: functional
Candida albicans = test: Antifungal activity against Candida albicans ATCC 10231 after 24 to 48 hrs; type: functional
How it was run: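 C. albicans streaked from glycerol stock onto YM agar and grown at 30 °C for 24 h. A single colony was grown in YM broth to OD600 1.0, diluted to OD600 0.003 and incubated with compound dilutions from DMSO stocks. Read at 600 nm at 24 and 48 h, 690 nm background subtracted, normalized to DMSO controls; MIC99.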

Escherichia coli = test: Antimicrobial activity against Escherichia coli ATCC 25922 after 24 to 48 hrs; type: functional
How it was run: (§1)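 Broth microdilution at 37 °C. Glycerol stocks streaked on 1.5% agar for 24 h. Single colonies grown in broth to OD600 1.0: trypticase soy for E. coli, P. aeruginosa and S. aureus; nutrient broth for A. baumannii and K. pneumoniae; brain heart infusion for E. faecalis. Diluted to OD600 0.003 with compound dilutions from DMSO stocks. OD600 read at 24 and 48 h, 690 nm background subtracted, normalized to DMSO control; MIC99.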

Acinetobacter baumannii = test: Antimicrobial activity against Acinetobacter baumannii ATCC 19606 after 24 to 48 hrs; type: functional; details: ATCC 19606 = CIP 70.34 = JCM 6841; how it was run: as §1
[2] = Cytotoxicity against african green monkey Vero cells after 72 hrs by MTT assay; type: cell-based; details: chlorocebus sabaeus, read-out: MIC50
How it was run: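 Vero cells (ATCC CCL-81) in MEM with 10% FBS, 1% PennStrep and 1% Glutamax, seeded at 3.0 × 10^4 cells/well and left to adhere overnight. Compound in DMSO added to final 100 to 0.16 μM, in triplicate, for 72 h at 37 °C, 4.5% CO2. MTT 1.0 mg/mL in phenol red-free RPMI for 3 h, formazan dissolved in isopropanol. A570 minus A690 gave % viability vs DMSO control; dose-response curves gave 50% growth-inhibitory concentration.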

Pseudomonas aeruginosa = test: Antimicrobial activity against Pseudomonas aeruginosa ATCC 27853 after 24 to 48 hrs; type: functional; how it was run: as §1
[3] = test system: Mycolicibacterium smegmatis; test: Antimicrobial activity against Mycobacterium smegmatis MC24517 after 24 to 48 hrs; type: functional
How it was run: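 Grown from glycerol stock on nutrient agar (1.5%) at 37 °C for 24 h, with Tyloxapol added to prevent clumping. Colonies were grown in nutrient broth to OD600 1.0, diluted to OD600 0.003 and incubated with compound dilutions (1% DMSO stocks). OD600 was read at 24 and 48 h, corrected for 690 nm background and standardised to DMSO controls.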

Staphylococcus aureus [4] = test: Antimicrobial activity against methicillin-susceptible Staphylococcus aureus clinical isolate IDRL 8545 after 24 to 48 hrs; type: functional; how it was run: as §1
Enterococcus faecalis = test: Antimicrobial activity against Enterococcus faecalis ATCC 51299 after 24 to 48 hrs; type: functional; how it was run: as §1
Staphylococcus aureus [5] = test: Antimicrobial activity against methicillin-resistant Staphylococcus aureus ATCC 43300 after 24 to 48 hrs; type: functional
How it was run: (§2)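 Streaked from glycerol stock onto trypticase soy agar, 37 °C, 24 h. Single colonies were grown in trypticase soy broth to OD600 1.0 and diluted to OD600 0.003. Cells were incubated with compound at varying concentrations (1% DMSO stocks). Absorbance was read at 600 nm at 24 and 48 h, minus 690 nm background and relative to DMSO controls.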

Klebsiella pneumoniae = test: Antimicrobial activity against Klebsiella pneumoniae ATCC 13883 after 24 to 48 hrs; type: functional; how it was run: as §1
[6] = test system: Mycolicibacterium smegmatis; test: Antimicrobial activity against Mycobacterium smegmatis ATCC 607 after 24 to 48 hrs; type: functional
How it was run: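 M. smegmatis streaked from glycerol stock onto nutrient agar (1.5%), then grown at 37 °C in nutrient broth with Tyloxapol added to prevent clumping, to OD600 1.0. Diluted to OD600 0.003 and exposed to compound dilutions from DMSO stocks. Absorbance at 600 nm read at 24 and 48 h, 690 nm background subtracted, normalized to DMSO controls; MIC99.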

Bacillus subtilis = test: Antimicrobial activity against Bacillus subtilis ATCC 6633 after 24 to 48 hrs; type: functional
Staphylococcus aureus [7] = test: Antimicrobial activity against methicillin-resistant Staphylococcus aureus clinical isolate IDRL 6169 after 24 to 48 hrs; type: functional; how it was run: as §2

## O=CNCCCC[C@H](NC(=O)[C@@H]1COC(c2ccccc2O)=N1)C(=O)O
[1]
  MIC99: > 200 µM
Candida albicans
  MIC99: > 100 µM
Escherichia coli
  MIC99: > 100 µM
Acinetobacter baumannii
  MIC99: > 100 µM
[2]
  CC50 at 72 h: 164 µM
Pseudomonas aeruginosa
  MIC99: > 100 µM
[3]
  MIC99: > 100 µM
Staphylococcus aureus [4]
  MIC99: > 100 µM
Enterococcus faecalis
  MIC99: > 100 µM
Staphylococcus aureus [5]
  MIC99: > 100 µM
Klebsiella pneumoniae
  MIC99: > 100 µM
[6]
  MIC99: > 100 µM
Bacillus subtilis
  MIC99: > 100 µM
Staphylococcus aureus [7]
  MIC99: > 100 µM

## O=CNCCCC[C@@H](NC(=O)[C@H]1COC(c2ccccc2O)=N1)C(=O)O
[1]
  MIC99: > 200 µM
Candida albicans
  MIC99: > 100 µM
Escherichia coli
  MIC99: > 100 µM
Acinetobacter baumannii
  MIC99: > 100 µM
[2]
  CC50 at 72 h: > 200 µM
Pseudomonas aeruginosa
  MIC99: > 100 µM
[3]
  MIC99: > 100 µM
Staphylococcus aureus [4]
  MIC99: > 100 µM
Enterococcus faecalis
  MIC99: > 100 µM
Staphylococcus aureus [5]
  MIC99: > 100 µM
Klebsiella pneumoniae
  MIC99: > 100 µM
[6]
  MIC99: > 100 µM
Bacillus subtilis
  MIC99: > 100 µM
Staphylococcus aureus [7]
  MIC99: > 100 µM

## O=CNCCCC[C@H](NC(=O)[C@H]1COC(c2ccccc2O)=N1)C(=O)O
[1]
  MIC99: > 200 µM
Candida albicans
  MIC99: > 100 µM
Escherichia coli
  MIC99: > 100 µM
Acinetobacter baumannii
  MIC99: > 100 µM
[2]
  CC50 at 72 h: > 200 µM
Pseudomonas aeruginosa
  MIC99: > 100 µM
[3]
  MIC99: > 100 µM
Staphylococcus aureus [4]
  MIC99: > 100 µM
Enterococcus faecalis
  MIC99: > 100 µM
Staphylococcus aureus [5]
  MIC99: > 100 µM
Klebsiella pneumoniae
  MIC99: > 100 µM
[6]
  MIC99: > 100 µM
Bacillus subtilis
  MIC99: > 100 µM
Staphylococcus aureus [7]
  MIC99: > 100 µM

## O=CNCCCC[C@@H](NC(=O)[C@@H]1COC(c2ccccc2O)=N1)C(=O)O
[1]
  MIC99: > 200 µM
Candida albicans
  MIC99: > 100 µM
Escherichia coli
  MIC99: > 100 µM
Acinetobacter baumannii
  MIC99: > 100 µM
[2]
  CC50 at 72 h: 154 µM
Pseudomonas aeruginosa
  MIC99: > 100 µM
[3]
  MIC99: > 100 µM
Staphylococcus aureus [4]
  MIC99: > 100 µM
Enterococcus faecalis
  MIC99: > 100 µM
Staphylococcus aureus [5]
  MIC99: > 100 µM
Klebsiella pneumoniae
  MIC99: > 100 µM
[6]
  MIC99: > 100 µM
Bacillus subtilis
  MIC99: > 100 µM
Staphylococcus aureus [7]
  MIC99: > 100 µM

## O=CNCCCCC(NC(=O)C1COC(c2ccccc2O)=N1)C(=O)O (stereo unspecified) [TRANSVALENCIN Z]
Candida albicans
  MIC99: > 64 µg/mL
Escherichia coli
  MIC99: > 64 µg/mL
Staphylococcus aureus [5]
  MIC99: 1 µg/mL
[6]
  MIC99: 0.125 µg/mL
Bacillus subtilis
  MIC99: 16 µg/mL
